Laboratory results from ChEMBL document CHEMBL4118253, “Expedient synthesis and biological evaluation of alkenyl acyclic nucleoside phosphonate prodrugs” (Bioorg Med Chem, 2018).

How the values were obtained:
[1] = system: Human alphaherpesvirus 1; assay: Antiviral activity against Herpes simplex virus 1 KOS infected in HEL cells assessed as inhibition of virus-induced cytopathicity; type: functional, organism-based; details: Human alphaherpesvirus 1, KOS
[2] = system: Human alphaherpesvirus 2; assay: Antiviral activity against Herpes simplex virus 2 G infected in HEL cells assessed as inhibition of virus-induced cytopathicity; type: functional, organism-based; details: Human alphaherpesvirus 2, strain G
[3] = system: Human alphaherpesvirus 1; assay: Antiviral activity against acyclovir-resistant thymidine kinase deficient Herpes simplex virus 1 KOS infected in HEL cells assessed as inhibition of virus-induced cytopathicity; type: functional, organism-based; details: Human alphaherpesvirus 1, KOS
[4] = system: Vaccinia virus; assay: Antiviral activity against Vaccinia virus infected in HEL cells assessed as inhibition of virus-induced cytopathicity; type: functional, organism-based; details: Orthopoxvirus vaccinia
[5] = system: Human adenovirus 2; assay: Antiviral activity against Adenovirus 2 infected in HEL cells assessed as inhibition of virus-induced cytopathicity; type: functional, organism-based; details: Human mastadenovirus C
[6] = system: Human coronavirus 229E; assay: Antiviral activity against Human coronavirus 229E infected in HEL cells assessed as inhibition of virus-induced cytopathicity; type: functional, organism-based
[7] = system: Human respirovirus 3; assay: Antiviral activity against Parainfluenza virus 3 infected in human HeLa cells assessed as inhibition of virus-induced cytopathicity; type: functional, organism-based; details: Human respirovirus 3, HeLa
[8] = system: Mammalian orthoreovirus 1; assay: Antiviral activity against Reovirus-1 infected in human HeLa cells assessed as inhibition of virus-induced cytopathicity; type: functional, organism-based; details: Mammalian orthoreovirus 1, HeLa
[9] = system: Vesicular stomatitis virus; assay: Antiviral activity against Vesicular stomatitis virus infected in human HeLa cells assessed as inhibition of virus-induced cytopathicity; type: functional, organism-based
[10] = system: Respiratory syncytial virus; assay: Antiviral activity against Respiratory syncytial virus infected in human HeLa cells assessed as inhibition of virus-induced cytopathicity; type: functional, organism-based
[11] = system: Influenza A virus; assay: Antiviral activity against Influenza A virus H1N1 infected in MDCK cells assessed as inhibition of virus-induced cytopathicity by MTS assay; type: functional, organism-based
[12] = system: Influenza A virus H3N2; assay: Antiviral activity against Influenza A virus H3N2 infected in MDCK cells assessed as inhibition of virus-induced cytopathicity by MTS assay; type: functional, organism-based
[13] = system: Influenza B virus; assay: Antiviral activity against Influenza B virus infected in MDCK cells assessed as inhibition of virus-induced cytopathicity by MTS assay; type: functional, organism-based
[14] = system: Human alphaherpesvirus 3; assay: Antiviral activity against thymidine kinase expressing Varicella-Zoster virus infected in HEL cells assessed as reduction in virus plaque formation; type: functional, organism-based; details: Human alphaherpesvirus 3, HEL
[15] = system: Human alphaherpesvirus 3; assay: Antiviral activity against thymidine kinase deficient Varicella-Zoster virus infected in HEL cells assessed as reduction in virus plaque formation; type: functional, organism-based; details: Human alphaherpesvirus 3, HEL
[16] = system: Human betaherpesvirus 5; assay: Antiviral activity against Human cytomegalovirus AD169 infected in HEL cells assessed as inhibition of virus-induced cytopathicity; type: functional, organism-based; details: Human betaherpesvirus 5, AD169, HEL
[17] = system: Human betaherpesvirus 5; assay: Antiviral activity against Human cytomegalovirus Davis infected in HEL cells assessed as inhibition of virus-induced cytopathicity; type: functional, organism-based; details: Human betaherpesvirus 5, Davis
[18] = Cytotoxicity against HEL cells assessed as alteration of cell morphology by microscopic analysis; type: cell-based; details: human
Outline: (§1)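 The value is the minimal cytotoxic concentration (MCC), the lowest concentration that causes a microscopically visible change in cell morphology. It was read in the same HEL or Vero cell cultures used for the antiviral tests.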

[19] = system: Sindbis virus; assay: Antiviral activity against Sindbis Virus infected in African green monkey Vero cells assessed as inhibition of virus-induced cytopathicity; type: functional, organism-based
[20] = system: Coxsackievirus B4; assay: Antiviral activity against Coxsackie virus B4 infected in African green monkey Vero cells assessed as inhibition of virus-induced cytopathicity; type: functional, organism-based; details: Enterovirus B
[21] = system: Punta Toro virus; assay: Antiviral activity against Punta Toro virus infected in African green monkey Vero cells assessed as inhibition of virus-induced cytopathicity; type: functional, organism-based
[22] = system: Yellow fever virus; assay: Antiviral activity against Yellow fever virus infected in African green monkey Vero cells assessed as inhibition of virus-induced cytopathicity; type: functional, organism-based
[23] = Cytotoxicity against African green monkey Vero cells assessed as alteration of cell morphology by microscopic analysis; type: cell-based; details: chlorocebus sabaeus; outline: as §1
[24] = Cytotoxicity against human HeLa cells assessed as alteration of cell morphology by microscopic analysis; type: cell-based
[25] = Cytotoxicity against MDCK cells assessed as alteration of cell morphology by microscopic analysis; type: cell-based, Canis lupus familiaris; details: dog
[26] = system: Influenza A virus; assay: Antiviral activity against Influenza A virus H1N1 infected in MDCK cells assessed as inhibition of virus-induced visual cytopathicity; type: functional, organism-based
[27] = system: Influenza A virus H3N2; assay: Antiviral activity against Influenza A virus H3N2 infected in MDCK cells assessed as inhibition of virus-induced visual cytopathicity; type: functional, organism-based
[28] = system: Influenza B virus; assay: Antiviral activity against Influenza B virus infected in MDCK cells assessed as inhibition of virus-induced visual cytopathicity; type: functional, organism-based

Row | Compound | EC50 [1] [µM] | EC50 [2] [µM] | EC50 [3] [µM] | EC50 [4] [µM] | EC50 [5] [µM] | EC50 [6] [µM] | EC50 [7] [µM] | EC50 [8] [µM] | EC50 [9] [µM] | EC50 [10] [µM] | EC50 [11] [µM] | EC50 [12] [µM] | EC50 [13] [µM] | EC50 [14] [µM] | EC50 [15] [µM] | EC50 [16] [µM] | EC50 [17] [µM] | MCC [18] [µM] | EC50 [19] [µM] | EC50 [20] [µM] | other results
1 | C/C(=C\CP(=O)(N[C@@H](C)C(=O)OC(C)C)Oc1cccc2c1CCCC2)Cn1ccc(=O)[nH]c1=O (stereo partly specified) | > 100 | > 100 | > 100 | > 100 | > 100 | > 100 | > 100 | > 100 | > 100 | > 100 | > 100 | > 100 | > 100 | 29.9 | 71.5 | > 100 | > 100 | > 100 | > 100 | > 100 | EC50 [21]: > 100 µM; EC50 [22]: > 100 µM; MCC [23]: > 100 µM; MCC [24]: > 100 µM; MCC [25]: > 100 µM; EC50 [26]: > 100 µM; EC50 [27]: > 100 µM; EC50 [28]: > 100 µM
2 | C/C(=C\CP(=O)(N[C@@H](C)C(=O)OCc1ccccc1)Oc1cccc2c1CCCC2)Cn1cc(C)c(=O)[nH]c1=O (stereo partly specified) | > 100 | > 100 | > 100 | > 100 | > 100 | > 100 | > 100 | > 100 | > 100 | > 100 | > 100 | > 100 | > 100 | 50.2 | 47.2 | > 100 | > 100 | > 100 | > 100 | > 100 | EC50 [21]: > 100 µM; EC50 [22]: > 100 µM; MCC [23]: ≥ 100 µM; MCC [24]: ≥ 100 µM; MCC [25]: > 100 µM; EC50 [26]: > 100 µM; EC50 [27]: > 100 µM; EC50 [28]: > 100 µM
